From ChEMBL document CHEMBL1129303, “Potent human immunodeficiency virus type 1 protease inhibitors that utilize noncoded D-amino acids as P2/P3 ligands” (J Med Chem, 1996) come the findings set out here.

“And” between values parts separate entries of the source, which are not always exact repeats. Equal values may be shown once.

The subject of data set [1] is CCRF-CEM. Kind of data set: Antiviral activity against CEM cells. It is filed as functional, cell-based. As to conditions: Homo sapiens.
The test system of the next data set is MT2. Kind of data set: Antiviral activity against MT-2 cells. As to conditions: Homo sapiens. It is filed as functional, cell-based.
The target in data set [2] is Human immunodeficiency virus type 1 protease (Human immunodeficiency virus 1, UniProt Q72874). Kind of data set: Inhibitory activity against HIV-1 protease.
Data set [3] can be described thus: Maximum plasma concentration in rat upon oral administration of 40 mg/kg. Format: ADME, organism-based. More on the design: dose 40 mg/kg, route oral. In outline: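 Fasted (16-18 h) Harlan Sprague-Dawley rats, jugular cannula implanted ≥48 h earlier, gavaged 40 mg/kg in acacia/Tween emulsion, n=2. Plasma from 0-4 h blood draws diluted 1:49 and assayed by HIV protease cleavage of FITC-labelled peptide (5 h, 37 °C, MES pH 5.5) with HPLC quantitation. Inhibitory activity read against a standard curve of parent compound; Cmax is the peak.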

The test system of data set [4] is CCRF-CEM. Nature of the data set: In vitro inhibitory activity against replication of HIV type-1 virus in CEM cells. It is filed as functional, cell-based. The conditions noted are these: Homo sapiens.

As a reminder, the IC50 is the concentration at which inhibition is half-maximal. A high value points to weaker potency in that assay. As a reminder, the Cmax is the maximum level reached in the sampled fluid or tissue.

In the case of `CC(C)(C)NC(=O)c1ccccc1C[C@@H](O)[C@H](Cc1ccccc1)NC(=O)[C@H](CSCc1ccccc1)NS(C)(=O)=O`, the results for the IC50 (in the data set with CCRF-CEM [1]; in the data set with MT2; in data set [2]) were 1650 nM, 926 nM and 14.7 nM, respectively.

With `Cn1nnnc1SC[C@H](NS(C)(=O)=O)C(=O)N[C@@H](Cc1ccccc1)[C@H](O)Cc1ccccc1C(=O)NC(C)(C)C`, the IC50 with CCRF-CEM [1] worked out at 6680 nM; with MT2, 9260 nM; in data set [2], 17.5 nM.

The compound `CC(C)(C)NC(=O)c1ccccc1C[C@@H](O)[C@H](Cc1ccccc1)NC(=O)[C@H](CS(=O)(=O)c1ccc(C(F)(F)F)cc1)NS(C)(=O)=O` gave a Cmax in data set [3] below 300 ng/mL. Further, the IC50 amounted to 204 nM in the data set on CCRF-CEM [1], 646 nM in the data set with CCRF-CEM [4], 450 nM in the data set on MT2 and 2 nM in data set [2].

With `CC(C)(C)NC(=O)c1ccccc1C[C@@H](O)[C@H](Cc1ccccc1)NC(=O)C(CS(=O)(=O)c1ccc2ccccc2n1)NS(C)(=O)=O` (stereo partly drawn), the IC50 was 2060 nM with CCRF-CEM [1], 5780 nM in the data set with CCRF-CEM [4], 3030 nM in the data set on MT2 and 2.8 nM in data set [2].

Regarding `CC(=O)N[C@@H](CSc1ccc2ccccc2n1)C(=O)N[C@@H](Cc1ccccc1)[C@H](O)Cc1ccccc1C(=O)NC(C)(C)C`, the IC50 in data set [2] came to 14.7 nM.

With `CCCC(=O)N[C@@H](CC(=O)OCc1ccccc1)C(=O)N[C@@H](Cc1ccccc1)[C@H](O)Cc1ccccc1C(=O)NC(C)(C)C`, the IC50 in the data set with CCRF-CEM [1] came out at 8700 nM; with MT2, 24200 nM; in data set [2], 323 nM.

For the compound `COc1ccc(SC[C@H](NS(C)(=O)=O)C(=O)N[C@@H](Cc2ccccc2)[C@H](O)Cc2ccccc2C(=O)NC(C)(C)C)cc1`, the results for the IC50 (with CCRF-CEM [1]; in the data set with MT2; in data set [2]) were 1800 nM, 1910 nM and 16 nM, respectively.

With `CC(=O)N[C@@H](C[S+]([O-])c1ccc2ccccc2n1)C(=O)N[C@@H](Cc1ccccc1)[C@H](O)Cc1ccccc1C(=O)NC(C)(C)C` (stereo partly drawn), the IC50 with CCRF-CEM [1] was 72 nM; with MT2 it was 180 nM; in data set [2] it was 0.25 nM.

Take `CC(C)(C)NC(=O)c1ccccc1C[C@@H](O)[C@H](Cc1ccccc1)NC(=O)[C@H](CSc1ccc(C(F)(F)F)cc1)NS(C)(=O)=O`: the IC50 was determined as 2930 nM with CCRF-CEM [1], 5910 nM in the data set on MT2 and 170 nM in data set [2].

As to `CC(C)(C)NC(=O)c1ccccc1C[C@@H](O)[C@H](Cc1ccccc1)NC(=O)[C@H](CS(=O)(=O)c1cccc2ccccc12)NS(C)(=O)=O`, the IC50 is below 0.5 nM in the data set with CCRF-CEM [1], 49 nM with CCRF-CEM [4], 8.8 nM in the data set on MT2 and 0.44 nM in data set [2].

Take `CC(C)(C)NC(=O)c1ccccc1C[C@@H](O)[C@H](Cc1ccccc1)NC(=O)[C@H](C[S+]([O-])c1cccc2ccccc12)NS(C)(=O)=O` (stereo partly drawn): the Cmax in data set [3] is below 250 ng/mL. Further, the IC50 with CCRF-CEM [1] was below 0.5 nM; in the data set on CCRF-CEM [4] it was 0.8 nM; in the data set on MT2, 6 nM; in data set [2], 0.45 nM.

`CC(C)(C)NC(=O)c1ccccc1C[C@@H](O)[C@H](Cc1ccccc1)NC(=O)[C@H](CSc1cccc2ccccc12)NS(C)(=O)=O`: the IC50 was 270 nM in the data set on CCRF-CEM [1], 323 nM in the data set on CCRF-CEM [4], 760 nM with MT2 and 1.2 nM in data set [2].

For the compound `CC(C)(C)NC(=O)c1ccccc1C[C@@H](O)[C@H](Cc1ccccc1)NC(=O)[C@H](C[S+]([O-])c1ccc(C(F)(F)F)cc1)NS(C)(=O)=O` (stereo partly drawn), the Cmax in data set [3] was below 200 ng/mL. Besides, the IC50 with CCRF-CEM [1] came out at 53 nM; in the data set with MT2, 116 nM; in data set [2] it was 2.3 nM.

For `CC(=O)N[C@@H](CS(=O)(=O)c1ccc2ccccc2n1)C(=O)N[C@@H](Cc1ccccc1)[C@H](O)Cc1ccccc1C(=O)NC(C)(C)C`, the IC50 worked out at 59 nM with CCRF-CEM [4] and 0.28 nM in data set [2].

Take `CC(C)(C)NC(=O)c1ccccc1C[C@@H](O)[C@H](Cc1ccccc1)NC(=O)[C@H](CSc1ccc2ccccc2c1)NS(C)(=O)=O`: the IC50 in the data set on CCRF-CEM [1] was found to be 530 nM; in the data set on MT2, 800 nM; in data set [2], 1.8 nM.

`CCC(=O)N[C@@H](CC(=O)OCc1ccccc1)C(=O)N[C@@H](Cc1ccccc1)[C@H](O)Cc1ccccc1C(=O)NC(C)(C)C`: the figures for the IC50 (with CCRF-CEM [1]; with MT2; in data set [2]) were 5200 nM, 9880 nM and 73 nM, respectively.

`CC(C)(C)NC(=O)c1ccccc1C[C@@H](O)[C@H](Cc1ccccc1)NC(=O)[C@H](C[S+]([O-])c1ccc(F)cc1)NS(C)(=O)=O` (stereo partly drawn): in data set [3], the Cmax came out at 2200 ng/mL. Also, the figures for the IC50 (with CCRF-CEM [1]; with MT2; in data set [2]) were 165 nM, 900 nM and 0.38 nM, respectively.

As for `CC(C)(C)NC(=O)c1ccccc1C[C@@H](O)[C@H](Cc1ccccc1)NC(=O)[C@H](CSc1ccccn1)NS(C)(=O)=O`, the IC50 in data set [2] is 910 nM.

In data set [3], `CC(C)(C)NC(=O)c1ccccc1C[C@@H](O)[C@H](Cc1ccccc1)NC(=O)[C@H](C[S+]([O-])c1ccc2ccccc2c1)NS(C)(=O)=O` (stereo partly drawn) registered a Cmax of 330 ng/mL. The IC50 was below 0.5 nM in the data set on CCRF-CEM [1], 6.7 nM in the data set on CCRF-CEM [4], 4.3 nM in the data set with MT2 and 3.5 nM in data set [2].

Compound `CC(C)(C)NC(=O)c1ccccc1C[C@@H](O)[C@H](Cc1ccccc1)NC(=O)[C@H](CS(=O)(=O)c1ccccc1)NS(C)(=O)=O` had a Cmax in data set [3] below 300 ng/mL. Also, the IC50 was determined as 72 nM in the data set on CCRF-CEM [1], 83 nM with CCRF-CEM [4], 176 nM with MT2 and 5.7 nM in data set [2].

In the case of `CC(C)(C)NC(=O)c1ccccc1C[C@@H](O)[C@H](Cc1ccccc1)NC(=O)[C@H](C[S+]([O-])c1ccccn1)NS(C)(=O)=O` (stereo partly drawn), the Cmax in data set [3] was below 200 ng/mL. For the same compound, the IC50 with CCRF-CEM [1] was 330 nM; with CCRF-CEM [4], 474 nM; with MT2 it was 770 nM; in data set [2] it was 19.3 nM and 7.9 nM.

As for `CC(C)(C)NC(=O)c1ccccc1C[C@@H](O)[C@H](Cc1ccccc1)NC(=O)[C@H](CS(=O)(=O)Cc1ccccc1)NS(C)(=O)=O`, the IC50 in the data set on CCRF-CEM [1] turned out to be 800 nM; in the data set on MT2, 730 nM; in data set [2], 19.4 nM.

`CC(=O)N[C@@H](CS(=O)(=O)c1ccc2ccccc2c1)C(=O)N[C@@H](Cc1ccccc1)[C@H](O)Cc1ccccc1C(=O)NC(C)(C)C`: the Cmax in data set [3] is below 100 ng/mL. Moreover, the IC50 in the data set on CCRF-CEM [1] was 11 nM; with MT2 it was 31 nM; in data set [2], 0.32 nM.

For `CC(C)(C)NC(=O)c1ccccc1C[C@@H](O)[C@H](Cc1ccccc1)NC(=O)[C@H](CSc1ccc2ccccc2n1)NS(C)(=O)=O`, the IC50 in the data set on CCRF-CEM [1] was found to be 5400 nM; in the data set on MT2, 6440 nM; in data set [2], 60 nM.

Take `CC(C)(C)NC(=O)c1ccccc1C[C@@H](O)[C@H](Cc1ccccc1)NC(=O)[C@H](CS(=O)(=O)c1ccc(Cl)cc1)NS(C)(=O)=O`: the Cmax in data set [3] is below 300 ng/mL. Also, the IC50 with CCRF-CEM [1] came out at 138 nM; in the data set with CCRF-CEM [4], 16 nM; in the data set with MT2, 24 nM; in data set [2], 0.34 nM.

The compound `Cn1nnnc1[S+]([O-])C[C@H](NS(C)(=O)=O)C(=O)N[C@@H](Cc1ccccc1)[C@H](O)Cc1ccccc1C(=O)NC(C)(C)C` (stereo partly drawn) registered a Cmax in data set [3] of 490 ng/mL. Besides, the IC50 was determined as 5010 nM in the data set on CCRF-CEM [4] and 2.1 nM in data set [2].

As to `CC(C)(C)NC(=O)c1ccccc1C[C@@H](O)[C@H](Cc1ccccc1)NC(=O)[C@H](CSc1ccccc1)NS(C)(=O)=O`, the IC50 in the data set with CCRF-CEM [1] stood at 4370 nM; in the data set with MT2, 2750 nM; in data set [2], 44 nM.

In the case of `CC(=O)N[C@@H](CS(=O)(=O)c1ccccc1)C(=O)N[C@@H](Cc1ccccc1)[C@H](O)Cc1ccccc1C(=O)NC(C)(C)C`, the IC50 in the data set on CCRF-CEM [1] was determined as 815 nM; with MT2, 820 nM; in data set [2] it was 20 nM.

`COc1ccc(S(=O)(=O)C[C@H](NS(C)(=O)=O)C(=O)N[C@@H](Cc2ccccc2)[C@H](O)Cc2ccccc2C(=O)NC(C)(C)C)cc1` registered a Cmax in data set [3] below 300 ng/mL. Further, the IC50 came to 54 nM with CCRF-CEM [1], 107 nM with CCRF-CEM [4], 150 nM with MT2 and 2.4 nM in data set [2].

Consider `CC(C)(C)NC(=O)c1ccccc1C[C@@H](O)[C@H](Cc1ccccc1)NC(=O)[C@H](CS(=O)(=O)c1ccccn1)NS(C)(=O)=O`, for which, in data set [2], the IC50 came to 22 nM.

Consider `CC(C)(C)NC(=O)c1ccccc1C[C@@H](O)[C@H](Cc1ccccc1)NC(=O)[C@H](C[S+]([O-])c1ccccc1)NS(C)(=O)=O` (stereo partly drawn), for which the IC50 in the data set on CCRF-CEM [1] was determined as 100 nM; with MT2, 500 nM; in data set [2], 1.9 nM.

As for `CC(=O)N[C@@H](CSc1ccccc1)C(=O)N[C@@H](Cc1ccccc1)[C@H](O)Cc1ccccc1C(=O)NC(C)(C)C`, the IC50 came to 5400 nM in the data set with CCRF-CEM [1], 11300 nM in the data set on MT2 and 220 nM in data set [2].

With `CC(C)(C)NC(=O)c1ccccc1C[C@@H](O)[C@H](Cc1ccccc1)NC(=O)[C@H](CSc1ccc(F)cc1)NS(C)(=O)=O`, the IC50 in the data set with CCRF-CEM [1] is 2130 nM; with MT2 it was 2880 nM; in data set [2], 4.4 nM.

`CC(C)(C)NC(=O)c1ccccc1C[C@@H](O)[C@H](Cc1ccccc1)NC(=O)[C@H](CS(=O)(=O)c1ccc2ccccc2n1)NS(C)(=O)=O` had a Cmax in data set [3] below 100 ng/mL. Further, the IC50 with CCRF-CEM [1] was below 0.5 nM; in the data set with CCRF-CEM [4], 12 nM; in the data set with MT2 it was 5 nM; in data set [2], 0.3 nM.

Regarding `CC(C)(C)NC(=O)c1ccccc1C[C@@H](O)[C@H](Cc1ccccc1)NC(=O)[C@H](CS(=O)(=O)c1ccc(F)cc1)NS(C)(=O)=O`, the Cmax in data set [3] is below 300 ng/mL. Also, the IC50 in the data set on CCRF-CEM [1] was 59 nM; with CCRF-CEM [4], 32 nM; in the data set with MT2, 440 nM; in data set [2] it was 0.77 nM.

With `CC(C)(C)NC(=O)c1ccccc1C[C@@H](O)[C@H](Cc1ccccc1)NC(=O)[C@@H](N)CC(=O)OCc1ccccc1`, in data set [2], the IC50 is above 1000 nM.
